# Measurements from different studies.
# Each line is one published result; the experiments were not run side by side.
# Target: Serine/threonine-protein kinase TAO1 (TAOK1, Homo sapiens, UniProt Q7L7X3)
# One construct used (Q7L7X3 1-1001): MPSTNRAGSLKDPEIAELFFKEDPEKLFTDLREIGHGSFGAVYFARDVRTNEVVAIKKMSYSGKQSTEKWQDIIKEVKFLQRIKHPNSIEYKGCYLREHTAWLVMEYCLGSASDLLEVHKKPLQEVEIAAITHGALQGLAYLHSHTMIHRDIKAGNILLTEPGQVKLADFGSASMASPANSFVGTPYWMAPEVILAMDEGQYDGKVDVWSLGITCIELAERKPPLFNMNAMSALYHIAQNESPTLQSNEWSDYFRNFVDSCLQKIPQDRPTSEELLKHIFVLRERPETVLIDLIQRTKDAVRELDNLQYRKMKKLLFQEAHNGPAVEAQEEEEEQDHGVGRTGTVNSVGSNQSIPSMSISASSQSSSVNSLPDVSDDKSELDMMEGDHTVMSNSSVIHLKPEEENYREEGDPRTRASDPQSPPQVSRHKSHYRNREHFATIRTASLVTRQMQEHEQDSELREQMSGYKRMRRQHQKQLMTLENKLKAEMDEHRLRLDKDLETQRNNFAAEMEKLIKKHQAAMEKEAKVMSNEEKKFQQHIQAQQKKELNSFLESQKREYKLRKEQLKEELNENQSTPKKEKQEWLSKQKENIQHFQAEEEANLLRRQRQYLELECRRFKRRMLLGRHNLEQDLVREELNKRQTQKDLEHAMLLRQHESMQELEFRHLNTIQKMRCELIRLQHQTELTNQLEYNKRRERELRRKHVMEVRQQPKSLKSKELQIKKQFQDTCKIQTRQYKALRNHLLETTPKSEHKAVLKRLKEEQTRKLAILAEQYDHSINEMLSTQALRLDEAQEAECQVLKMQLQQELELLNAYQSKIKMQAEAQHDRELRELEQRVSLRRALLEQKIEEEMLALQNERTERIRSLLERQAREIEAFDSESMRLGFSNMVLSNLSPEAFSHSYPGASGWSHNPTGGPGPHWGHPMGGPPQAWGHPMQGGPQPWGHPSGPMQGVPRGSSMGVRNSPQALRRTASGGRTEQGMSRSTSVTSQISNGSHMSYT
SMILES,assay,setting,remaining binding [%]
O=C(NCC1CCOCC1)c1n[nH]cc1NC(=O)c1c(F)cccc1F,"binding, competition with immobilised ligand",1 µM,83
CNCc1ccccc1-c1csc([C@H](C)Nc2nc(C)nc3cc(OC)c(OC)cc23)c1,"cell-free assay, competition with immobilised ligand",1 µM,100
Cc1cnc(Nc2ccc(C(=O)N3CCC(N4CCCC4)CC3)cc2)nc1-c1cc2ccccc2s1,"binding, competition with immobilised ligand",1 µM,64
CC1CCCN1c1nccc(-c2cnn3ncccc23)n1 (centres unmarked),binding,1 µM,100
c1cncc(-c2cccc(Nc3nccc(NC4CCCCC4)n3)c2)c1,"binding, competition with immobilised ligand",10 µM,97
Cc1cnn2ncc(-c3ccnc(N(C)C)n3)c2c1,binding,1 µM,92
CN(C(=O)c1ccccc1)c1cc(N(C)c2ccc3c(c2)CCc2ccc(C(=O)NCCN4CCOCC4)cc2C3=O)ccc1F,"cell-free assay, competition with immobilised ligand",1 µM,81
CN(C)c1ncc(F)c(-c2cnn3ncccc23)n1,binding,1 µM,73
COc1ncc2cc3ccccc3nc2c1C#N,"cell-free assay, competition with immobilised ligand",5 µM,100
O=C(c1ccc(Nc2nccc(-c3cc4ccccc4s3)n2)cc1)N1CCC(N2CCCC2)CC1,"binding, competition with immobilised ligand",1 µM,82
CCC(=N\O)/C(C)=C/c1ccc(F)cc1,"cell-free assay, competition with immobilised ligand",1 µM,100
FC(F)(F)Oc1cccc(-c2cnc3ccc(-c4ccncc4)nn23)c1,"binding, competition with immobilised ligand",5 µM,40
O=C1CCc2cc(Nc3cc(OC4CCOCC4)c([N+](=O)[O-])cc3Cl)ccc2N1,"cell-free assay, competition with immobilised ligand",1 µM,81
C=CC(=O)N1CCC(C(=O)NCC(=O)N2CCN(c3nc(-c4cnc(N)nc4C(F)F)nc(N4CCOCC4)n3)CC2)CC1,"binding, competition with immobilised ligand",1 µM,80
Nc1ncc2c(n1)-c1c([nH]c3ccc(C#CC4CC4)cc13)CCCC2,"binding, competition with immobilised ligand",1 µM,97
CC1=C(C#N)[C@@H](c2ccc3[nH]nc(C)c3c2)C(C#N)=C(c2ccc(Cl)cc2)N1,"cell-free assay, competition with immobilised ligand",1 µM,100
C[C@H]1CCN(c2nccc(-c3cnn4ncccc34)n2)C1,binding,1 µM,78
CNC(=O)[C@@H]1CC[C@@H](n2c(-c3ccc4cnccc4c3)nc3ccc(C(=O)NCc4cccc(C(N)=O)c4)cc32)C1,"binding, competition with immobilised ligand",1 µM,100
O=C(NCCCN1CCOCC1)c1ccc(Nc2ncc(Cl)c(-c3ccc(Cl)s3)n2)cc1,"binding, competition with immobilised ligand",1 µM,43
N[C@H]1CCN(c2nccc(-c3cnn4ncccc34)n2)C1,binding,1 µM,87
COCCOc1nc(-c2ccc(Cl)nc2)nc2c1CN(C(=O)c1ncn3ccccc13)CC2,"cell-free assay, competition with immobilised ligand",0.1 µM,100
COc1ccnn2ncc(-c3ccnc(N(C)C)n3)c12,binding,1 µM,81
COc1cccc(CNC(=O)c2nc3scc(COCc4ccc(C(=O)O)cc4)c3c(=O)[nH]2)c1,"cell-free assay, competition with immobilised ligand",1 µM,69.5
